From ChEMBL document CHEMBL3046278, “Design, synthesis and antifungal/insecticidal evaluation of novel cinnamide derivatives” (2011)
≈ marks a conversion by molar mass, not a printed value.

Assays:
Type in all cases: functional
Botrytis cinerea = experiment: Antifungal activity against Botryotinia fuckeliana assessed as inhibition of mycelium growth at 50 ug/ml relative to control
Method in brief: (§1)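 Mycelial growth inhibition on mycelial disks, compared with untreated control, using colony diameters: (control − treatment)/(control − disk diameter) × 100. Run twice, four replicates each.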

Cytospora mali = experiment: Antifungal activity against Valsa mali assessed as inhibition of mycelium growth at 50 ug/ml relative to control; method in brief: as §1
Phytophthora nicotianae = experiment: Antifungal activity against Phytophthora parasitica assessed as inhibition of mycelium growth at 50 ug/ml relative to control; method in brief: as §1
Sclerotinia sclerotiorum = experiment: Antifungal activity against Sclerotinia sclerotiorum assessed as inhibition of mycelium growth at 50 ug/ml relative to control; method in brief: as §1
[1] = test system: Colletotrichum lindemuthianum; experiment: Antifungal activity against Colletotrichum lindemuthianum assessed as inhibition of mycelium growth at 50 ug/ml relative to control; method in brief: as §1
Rhizoctonia solani = experiment: Antifungal activity against Rhizoctonia solani assessed as inhibition of mycelium growth at 50 ug/ml relative to control; method in brief: as §1
[2] = test system: Bursaphelenchus xylophilus; experiment: Nematicidal activity against Bursaphelenchus xylophilus assessed as mortality at 200 mg/L after 72 hr relative to control
Method in brief: (§2)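 Compounds dissolved in acetone and diluted with distilled water to a 200 mg L-1 working solution. Distilled water served as blank, triplicate. Mortality counted at 24, 48 and 72 h, then corrected against the negative control with Abbott's formula.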

[3] = test system: Bursaphelenchus xylophilus; experiment: Nematicidal activity against Bursaphelenchus xylophilus assessed as mortality at 200 mg/L after 48 hr relative to control; method in brief: as §2
[4] = test system: Bursaphelenchus xylophilus; experiment: Nematicidal activity against Bursaphelenchus xylophilus assessed as mortality at 200 mg/L after 24 hr relative to control; method in brief: as §2
[5] = test system: Bursaphelenchus xylophilus; experiment: Nematicidal activity against Bursaphelenchus xylophilus assessed as mortality after 48 hr; conditions: read-out: LD50 (the source's name)
[6] = test system: Bursaphelenchus xylophilus; experiment: Nematicidal activity against Bursaphelenchus xylophilus assessed as mortality after 24 hr; conditions: read-out: LD50 (the source's name)
[7] = test system: Bursaphelenchus xylophilus; experiment: Nematicidal activity against Bursaphelenchus xylophilus assessed as mortality after 72 hr; conditions: read-out: LD50 (the source's name)

| SMILES | inhibition at 50 µg/mL (Botrytis cinerea) [%] | inhibition at 50 µg/mL (Cytospora mali) [%] | inhibition at 50 µg/mL (Phytophthora nicotianae) [%] | inhibition at 50 µg/mL (Sclerotinia sclerotiorum) [%] | inhibition at 50 µg/mL [1] [%] | inhibition at 50 µg/mL (Rhizoctonia solani) [%] | Activity [2] [%] | Activity [3] [%] | Activity [4] [%] | LC50 [5] [µg/mL] | LC50 [6] [µg/mL] | LC50 [7] [µg/mL] |
| --- | --- | --- | --- | --- | --- | --- | --- | --- | --- | --- | --- | --- |
| CCc1ccc(/C(=C/C(=O)NCCc2ccc(O)cc2)c2ccnc(Cl)c2)cc1 | 37 | 24 | 28.2 | 17 | 24.6 | 67.7 | 43.97 | 33.6 | 14.73 |  |  |  |
| Cc1ccc(/C(=C/C(=O)NCCc2ccc(O)cc2)c2ccnc(Cl)c2)cc1C | 54 | -6.3 | -18.5 | 44 | 35.8 | 91 | 23.99 | 14.86 | 3.97 |  |  |  |
| Cc1ccc(/C(=C/C(=O)NCCc2ccc(O)cc2)c2ccnc(Cl)c2)c(C)c1 | 38 | 26 | -25 | 27 | 21.6 | 13.6 | 54.16 | 44.71 | 12.22 |  |  |  |
| CC(C)(C)c1ccc(/C(=C/C(=O)NCCc2ccc(O)cc2)c2ccnc(Cl)c2)cc1 | 50 | -7.8 | -13.7 | 29 | 39.5 | 9.03 | 31.44 | 27.76 | 21.17 |  |  |  |
| Cc1ccc(/C(=C/C(=O)NCCc2ccccc2)c2ccncc2)cc1 | 43 | 36 | -17.7 | 16 | 32.8 | 15.5 | 18.11 | 14.86 | 9.34 |  |  |  |
| CCc1ccc(/C(=C/C(=O)NCCc2ccccc2)c2ccncc2)cc1 | 48 | 30 | 5.65 | 45 | 37.3 | 9.68 | 8.71 | 8.23 | 7.56 |  |  |  |
| Cc1ccc(/C(=C/C(=O)NCCc2ccccc2)c2ccncc2)cc1C | 15 | 18 | -9.68 | 2.7 | 17.2 | 3.87 | 49.07 | 47.67 | 28.7 |  |  |  |
| COc1ccc(CCNC(=O)/C=C(\c2ccncc2)c2ccc(C)c(C)c2)cc1OC | 52 | 68 | -14.5 | 11 | 28.4 | 5.81 | 19.29 | 16.33 | 13.65 |  |  |  |
| Cc1ccc(/C(=C/C(=O)NCCc2ccc(O)cc2)c2ccncc2)cc1 | 47 | -2.3 | -17.7 | 5.3 | 28.4 | 10.3 | 19.29 | 16.7 | 8.27 |  |  |  |
| Cc1ccc(/C(=C/C(=O)NCCc2ccc(O)cc2)c2ccncc2)cc1C | 64 | -2.3 | 14.5 | 27 | 38.8 | 16.1 | 32.22 | 22.6 | 11.86 |  |  |  |
| Cc1ccc(/C(=C/C(=O)NCCc2ccccc2)c2ccnc(Cl)c2)cc1 | 44 | 48 | 24.4 | 37 | 59.7 | 93.9 | 35.35 | 28.13 | 15.8 |  |  |  |
| CCc1ccc(/C(=C/C(=O)NCCc2ccccc2)c2ccnc(Cl)c2)cc1 | 50 | 20 | 26.8 | 44 | 34.3 | 22.4 | 67.87 | 26.29 | 17.95 | 174 (≈ 445 µM) | 301 (≈ 769 µM) | 114 (≈ 291 µM) |
| Cc1ccc(/C(=C/C(=O)NCCc2ccccc2)c2ccnc(Cl)c2)cc1C | 67 | 52 | 1.61 | 72 | 56 | 76.8 | 45.15 | 21.49 | 14.73 | 315 (≈ 805 µM) | 430 (≈ 1100 µM) | 252 (≈ 646 µM) |
| Cc1ccc(/C(=C/C(=O)NCCc2ccccc2)c2ccnc(Cl)c2)c(C)c1 | 43 | 31 | 11.3 | 24 | 47 | 4.52 | 27.91 | 24.44 | 22.97 |  |  |  |
| COc1ccc(/C(=C/C(=O)NCCc2ccccc2)c2ccnc(Cl)c2)cc1 | 55 | -6.3 | -2.42 | 42 | 43.3 | 13.6 | 42.01 | 38.82 | 13.65 |  |  |  |
| COc1ccc(CCNC(=O)/C=C(/c2ccc(C)cc2)c2ccnc(Cl)c2)cc1OC | 59 | 42 | 0 | 42 | 55.2 | 82.6 | 43.97 | 38.45 | 13.29 | 178 (≈ 409 µM) | 305 (≈ 699 µM) | 126 (≈ 289 µM) |
| COc1ccc(CCNC(=O)/C=C(\c2ccnc(Cl)c2)c2ccc(C)c(C)c2)cc1OC | 33 | 36 | 14.2 | 28 | 23.9 | 23.8 | 21.64 | 17.81 | 8.63 |  |  |  |
| COc1ccc(CCNC(=O)/C=C(\c2ccnc(Cl)c2)c2ccc(C)cc2C)cc1OC | 40 | 29 | 22.6 | 68 | 42.5 | 35.5 | 38.09 | 34.02 | 19.02 |  |  |  |
| COc1ccc(CCNC(=O)/C=C(/c2ccc(C(C)(C)C)cc2)c2ccnc(Cl)c2)cc1OC | 48 | 18 | -8.06 | 53 | 22.4 | 14.8 | 45.15 | 38.82 | 4.33 |  |  |  |
| Cc1ccc(/C(=C/C(=O)NCCc2ccc(O)cc2)c2ccnc(Cl)c2)cc1 | 33 | 29 | -18.5 | 29 | 16.4 | 72.9 | 14.2 | 12.65 | 7.56 |  |  |  |
| CO/C=C(/C(=O)OC)c1ccccc1Oc1cc(Oc2ccccc2C#N)ncn1 [AZOXYSTROBIN] | 80 | 92 | 37.9 | 100 |  | 89 |  |  |  |  |  |  |
| COC(=O)Nc1nc2ccccc2[nH]1 [CARBENDAZIM] | 38 | 100 | 14.5 | 100 | 82.1 | 100 |  |  |  |  |  |  |
| N#Cc1c(Cl)c(Cl)c(Cl)c(C#N)c1Cl [CHLOROTHALONIL] | 95 | 88 | 63.7 | 70 |  | 75.5 |  |  |  |  |  |  |
| CN(/C=C\c1ccccc1)C(=O)/C=C/c1ccccc1 [LANSIUMAMIDE B] |  |  |  |  |  |  | 100 | 100 | 100 | 6.36 (≈ 24.2 µM) | 8.38 (≈ 31.8 µM) | 5.38 (≈ 20.4 µM) |
| CC(C)(C)c1ccc(/C(=C/C(=O)N2CCOCC2)c2ccnc(Cl)c2)cc1 [PYRIMORPH] |  |  |  | 79 |  | 97.2 |  |  |  |  |  |  |
